The values below come from the EternaBench riboswitch data.

As a reminder, the apparent Kd is a dissociation constant that holds for the conditions of the assay.

In the series the test system is MS2 coat protein. Description: apparent Kd, MS2 coat protein; higher = weaker binding; RNA-MaP array; FMN 200 µM where present. An outline of the steps: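 On Illumina sequencing-chip clusters, designs were transcribed by stalled E. coli RNA polymerase and titrated with SNAP-549-labelled MS2 coat protein (0.7 or 1.5 nM, doubling to 3 µM), without and then with constant ligand, in 100 mM Tris-HCl pH 7.5, 80 mM KCl, 4 mM MgCl2, BSA, DTT, yeast tRNA and Tween-20. Apparent Kd is the median of filtered per-cluster curve fits to green signal normalised to red-channel RNA signal and control-cluster median Fmax.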

Where [1] appears, read: designed as: OFF switch for flavin mononucleotide, no ligand.
The mark [2] stands for this setting: ligand present: flavin mononucleotide, designed as: OFF switch for flavin mononucleotide.
Setting [3] is: designed as: ON switch for flavin mononucleotide, no ligand.
[4] abbreviates: ligand present: flavin mononucleotide, designed as: ON switch for flavin mononucleotide.

Take “UUAAGUCAUGUAGGAUAUCCGAUGCGAAGCGUUGGAGAAGGACAUGAGGAUCACCCAUGUUCUAGCGUCUGAGUACAGAUGCAA”: the “apparent Kd” value by setting is: under setting [1], 27 nM; under setting [2], 76 nM.
In the case of “UUAUUUAUGCAAGGAUAUCAAUUAUAUUGACGUCCUACAUGAGGAUCACCCAUGUUUAGUUUUUUUGAGAAGGUGCAUUGUCUG”, the “apparent Kd” value is, setting by setting: under setting [3], 64.8 nM; under setting [4], 59.7 nM.
“AAUAUAGAGCUGGAAAUAAACUCAACAUGAGGAUCACCCAUGUAGGAUAUCAGCACGAUAAGUGCUGAGAAGGACAUCCAGCUC”: the “apparent Kd” value was 16.7 nM under setting [1] and 17.1 nM under setting [2].
In the same order, the values of “UCAGGCUUCGAGAAGGACAUGAAUCGUAGCAUUGCUACGAUGAAACAUACAUGAGGAUCACCCAUGUAGGAUAUCGGAGUCUGC” are 5.14 nM and 5.55 nM.
“UUUCGGCUCGAGAAGGUCUAUCGACAUGAGGAUCACCCAUGUUGCCAUGGAAGGAUAUCGAAGGCAGCACGGGAAAUAGUCCGG”: the “apparent Kd” value came out at 185 nM under setting [3] and 53.3 nM under setting [4].
Consider “AAAUUGUGAGGAUAUCAGGUGUGCUAGCGUACUGGUACAUCUGAGAAGGCACAUGAGGAUCACCCAUGUUUCUU”, for which the “apparent Kd” value amounted to 16.1 nM under setting [1] and 44.2 nM under setting [2].
The matching figures for “UACAGCUUGACAGGAUAUACAUGACUGCGAAAGCAGUCUAUCUUAAUAACAUGAGGAUCACCCAUGUAGAAGGGUCGAGCUGUA”: 17.6 nM and 27 nM.
In the same order, the values of “UAUUAUUUGGAGAAGGACAUGAGGAUCACCCAUGUCGCCGGGCCCGGGAAACCGGGCCCGGCCAUGUAGGAUAUCCGGGUGGUA” are 12.7 nM and 13.6 nM.
For the sequence “UAUGACAUGAGGAUCACCCAUGUCAGCGAGAAAUGAGAGUCACAGGAUAUGUUUUCGGCCGGCAGACAGAAGGGUGACCCUGAG”, the “apparent Kd” value under setting [3] was 10.9 nM and the “apparent Kd” value under setting [4] worked out at 7.02 nM.
The matching figures for “GCCAUCGUAUGAGGAUAUGGCACCGAAACGGUGCCAGAAGGCAUGUCAAUAGACAUGAGGAUCACCCAUGUGUUAUCGAUGGCA”: 379 nM and 36.5 nM.
For “GCAGCUAAUGCAGGAUAUCAGCACGUGUAGUGCUGAGAAGGGCACAUGAGGAUCACCCAUGUGAUCAAUUAAUCUUAAUGCUGC”, the “apparent Kd” value is, setting by setting: under setting [1], 17.3 nM; under setting [2], 54.5 nM.
In the case of “CAUACACAUGAGGAUCACCCAUGUGAGGAUAUGCGUACGUUGUCCGUAGGCGACGUGCGCAGAAGGCGCGUGUU”, the “apparent Kd” value is 56.9 nM under setting [1] and 48.3 nM under setting [2].
In the same order, the values of “GCUGCGCGAGGAUAUGCGGUUUGUGCUUUGGGCCCUGGCGUACAUGAGGAUCACCCAUGUAGAAGGCGUGUGGG” are 43.6 nM and 38.4 nM.
In the same order, the values of “UCCUCACAUGAGGAUCACCCAUGUCAGGAUAUACCCAAAGCUGCGAAAAUAUCCAGCUGUAGAAGGGACAGGCU” are 18.3 nM and 20.1 nM.
For “AUCGGGAUUACAUGAGGAUCACCCAUGUCAGAACGGGUAGUUAGAAGGUGCCAUUAGGGAGAGGGUAAGGAUAUAAUUUUUGGC”, the “apparent Kd” value is, setting by setting: under setting [3], 14.6 nM; under setting [4], 12.8 nM.
Take “AAGAAGUCAGGAUAUGCUGCUCGUCACUUGCGUGAUGAGUAGCAGAAGGGACAUGAGGAUCACCCAUGUAAAGC”: the “apparent Kd” value runs as follows: under setting [1], 44 nM; under setting [2], 52.4 nM.
In the same order, the values of “AAUUAUUUGUAGAAGGAAGGAGAUUUUGUAUUCUUAGGAUAUACUAUUACAUGAGGAUCACCCAUGUUUGAAGGGUUGCUAUGU” are 74.2 nM and 82.2 nM.
Consider “GCGGUAUUGUAAGGAUAUACUCUGUGAUGAAGAGUAGAAGGUACUUACAUGAGGAUCACCCAUGUUUAACGUGAAAAUAACCGC”, for which the “apparent Kd” value by setting is: under setting [3], 47 nM; under setting [4], 22.6 nM.
Turning to “AUACCUUAUGAGAAGGCGAUCAUGAAACAUGAUCGAGGAUAUCAUGUAAACAUGAGGAUCACCCAUGUAUGGGUAUUAUGGUAG”, the “apparent Kd” value is, setting by setting: under setting [3], 34 nM; under setting [4], 10.5 nM.
“GUAGAGUAGUGAGGAUAUACGAGCUCGAUAGAGCGGCGAUCCAAUAAUACAUGAGGAUCACCCAUGUAGAAGGCACUUCUCUAC”: the “apparent Kd” value by setting is: under setting [1], 6.71 nM; under setting [2], 91 nM.
Consider “AUCAGCUCUUCAGGAUAUACGUCACUGCGUCAGCAGUGUGGUAAGAUCACAUGAGGAUCACCCAUGUAGAAGGGACGAGCUGAU”, for which the “apparent Kd” value by setting is: under setting [1], 12.2 nM; under setting [2], 173 nM.
As for “AGUUUUGUACAUGAGGAUCACCCAUGUUAAUAUGUGGUAGUCAGAAGGCAUUGUUAGUGUUUAUAUGAGGAUAUGAUUAGUCAG”, the “apparent Kd” value under setting [3] worked out at 50.3 nM and the “apparent Kd” value under setting [4] was determined as 26.4 nM.
Consider “GAACAUGUCCGAGGAUAUCUGGAAACAUUUCCAAGAGAAGGCGGACAUGAGGAUCACCCAUGUCUCUCCUCAUCAAAUCCAAGU”, for which the “apparent Kd” value under setting [1] came to 10.1 nM and the “apparent Kd” value under setting [2] was determined as 91.9 nM.
The matching figures for “AACAAACAUGAGGAUCACCCAUGUGAGGAUAUCGAAACAACAAACAACAAACAACAAACGAGAAGGCGCAACAA”: 29.1 nM and 27.6 nM.
For the sequence “AGAUACAACCAGAAGGACAUGAGGAUCACCCAUGUAGGAUAUGGGUUACACGUUCCUGGGAAUUGUAACGACGCUACGAAGAGU”, the “apparent Kd” value came to 126 nM under setting [3] and 12.8 nM under setting [4].
The matching figures for “CGGGAAGUCGUAGGAUAUGGUGAUGUACAUGAGGAUCACCCAUGUCCGUCUUCUCUCACAAGAUGCCAGAAGGGCGACUCCCGG”: 641 nM and 317 nM.
As for “GAACAUGUCCGAGGAUAUCUGAGAUCAUUUUCAAGAGAAGGCGGACAUGAGGAUCACCCAUGUCUCUCCUCAUCAACUCCAAAU”, the “apparent Kd” value under setting [1] was 6.95 nM and the “apparent Kd” value under setting [2] was found to be 38.5 nM.
In the same order, the values of “UUAUUAUGUGUAGGAUAUGCAUAUCAUUAUUAUGCAGAAGGACAUGAGGAUCACCCAUGUAUAUUAUUAUUAUAUAUUAUAUAU” are 15.3 nM and 16.6 nM.
As for “GGAGCAGGGUCAGGAUAUGUAAGUAGACGGCAAAUAGAAGGGACAUGAGGAUCACCCAUGUAACAUUAAAAUGAAGCAAGGGAG”, the “apparent Kd” value is, setting by setting: under setting [1], 59.1 nM; under setting [2], 71.1 nM.
The matching figures for “GGAUAGGACAGAGGAUAUACGUGCUAGAGAUACUAUCAAAAUUUCCUCACAUGAGGAUCACCCAUGUAGAAGGCUGUCCUAUCG”: 270 nM and 52.1 nM.
As for “AAAAGACAUGAGGAUCACCCAUGUCAAGACGUGGGAGGAUAUGUAUGGAAACCAGACUGUACAGAAGGCCUUUGUC”, the “apparent Kd” value turned out to be 46.8 nM under setting [3] and 20.1 nM under setting [4].
In the same order, the values of “UAGGUUUGUAGUUACAUCCCUACACAGGAUAUGGGUAGUUACAUGAGGAUCACCCAUGUUCGAACUCAGAAGGGUGGAUCGUUA” are 170 nM and 13.8 nM.
Regarding “UUAUGUGGCGUAGGAUAUCAUUAGAUUUGUAAUUUAAUUGUAAUUUCCAUAUGAGAAGGACGUACACAUGAGGAUCACCCAUGU”, the “apparent Kd” value is 90.1 nM under setting [1] and 32.4 nM under setting [2].
For the sequence “GCUAGUAUUGCAGGAUAUUGUAAUUUAUUAUUUCAAGAAGGGCAUUACAUGAGGAUCACCCAUGUCAUCCUAUGGUUUACUAGC”, the “apparent Kd” value amounted to 9.2 nM under setting [1] and 19.9 nM under setting [2].
In the same order, the values of “GGAAAUUAGCAAGGAUAUCGGCUCACUAUUACUUUAUGCCCUAGGACAUGAGGAUCACCCAUGUACGAGAAGGUGCUAACUACA” are 28.5 nM and 31.1 nM.
The matching figures for “AUGCCUUAUGUAGGAUAUGCAUAGCAUUGCUAUGCAGAAGGACAUGAGGAUCACCCAUGUAUGUAUUCCAUACAUAUCUGGCAU”: 29.5 nM and 343 nM.
The matching figures for “UGUCGGAGCAGAGGAUAUUACAUGAGGAUCACCCAUGUAUGAAACAAUAGCUGGAAACAGCAAUGUAAGAAGGCUGCUCCGACA”: 5.94 nM and 11.3 nM.
As to “CGGGAAGUCGUAGGAUAUGGUGAUGUACAUGAGGAUCACCCAUGUCCGUCUUCUCUCACAAGAUGCCAGAAGGACGACCUCCGG”, the “apparent Kd” value is, setting by setting: under setting [3], 770 nM; under setting [4], 97.8 nM.
The matching figures for “UGUUGUAUUACAGGAUAUCUAUUGUUUUUUUUUAGAGAAGGGUAUUCACAUGAGGAUCACCCAUGUAUAUACGAGGAAGUUGUG”: 60.7 nM and 71.3 nM.
In the same order, the values of “ACUGACAUGAGGAUCACCCAUGUCUUGGAUAGGCCAAAUUCACAGGAUAUGCAUGAGGACAGCGUGCAGAAGGGUGAUGCAAUG” are 54.6 nM and 25.5 nM.
For the sequence “GUCAGCUUGUGAGGAUAUACAACACUGCUUCGGCAGUGUAUUAAGAUCACAUGAGGAUCACCCAUGUAGAAGGCACGAGCUGAU”, the “apparent Kd” value was 14 nM under setting [1] and 257 nM under setting [2].
The matching figures for “GCUUAAGUAGGAUAUACUUGGGCUCGGCUGAUGUGCCUAAAACAUGAGGAUCACCCAUGUAGAAGGACUAAAGC”: 13.9 nM and 12.1 nM.
On to “GUAGCAUACCGAGGAUAUUCAAAUAAUAAAUAAACAUGAGGAUCACCCAUGUGGCGAAAGCCUAGGGAGAAGGCGGAAUGCUAC”, for which the “apparent Kd” value came out at 48.2 nM under setting [3] and 16.9 nM under setting [4].
Regarding “AUUGUUAAGGUAGGAUAUAGUAAAAUGAUUUAAUUAGAAGGAUCUCACAUGAGGAUCACCCAUGUAAGAGGAUCACCCAUGUAU”, the “apparent Kd” value runs as follows: under setting [1], 12.9 nM; under setting [2], 9.73 nM.
The matching figures for “AUCAGCUCGUCAGGAUAUACGUCACUGCGUCAGCAGUGUGGUAAGAUAACAUGAGGAUCACCCAUGUAGAAGGGACGAGCUGAU”: 7.29 nM and 13.1 nM.
In the same order, the values of “GGAUAGGACAGAGGAUAUACGUGCUAGAGAUACUAGCAAAAUUUCCUCACAUGAGGAUCACCCAUGUAGAAGGCUGUCGUAUCG” are 15.3 nM and 334 nM.
The matching figures for “GUCAGCUCGUGAGGAUAUACAACACUGCUUCGGCAGUGUAUUAAGAUCACAUGAGGAUCACCCAUGUAGAAGGUACGAGCUGAU”: 8.56 nM and 82.9 nM.
